{"source": "ChEMBL document CHEMBL4261620", "about": "“Design, synthesis, and biological evaluation of 4-chloro-2H-thiochromenes featuring nitrogen-containing side chains as potent antifungal agents” (Bioorg Med Chem Lett, 2018)", "data": [{"system": "Candida albicans", "test": "Antifungal activity against Candida albicans cpcc 400616 after 2 to 7 days by broth microdilution method", "assay_type": "functional", "outline": "(§1)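 Broth microdilution in 96-well plates per NCCLS. Compounds and fluconazole reference dissolved in DMSO, serially diluted in growth medium, then inoculum suspension added, final concentrations 128 to 0.25 µg/mL (twofold series). Incubated at 32°C. MIC read visually after 2-7 d.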", "units": {"MIC": "µg/mL"}, "values": [{"smiles": "O=C1CCSc2ccc(Cl)cc21", "MIC": 16}, {"smiles": "CC(C)N(CC1=C(Cl)c2cc(Cl)ccc2SC1)C(C)C", "MIC": 4}, {"smiles": "O=C1CCSc2ccc(F)cc21", "MIC": 32}, {"smiles": "Fc1ccc2c(c1)C(Cl)=C(Cn1ccnc1)CS2", "MIC": 16}, {"smiles": "Fc1ccc2c(c1)C(Cl)=C(CN1CCCCC1)CS2", "MIC": 2}, {"smiles": "CC(C)N(CC1=C(Cl)c2cc(Br)ccc2SC1)C(C)C", "MIC": 0.5}, {"smiles": "CC(C)NCC1=C(Cl)c2cc(Cl)ccc2SC1", "MIC": 32}, {"smiles": "O=CC1=C(Cl)c2cc(Br)ccc2SC1", "MIC": 32}, {"smiles": "CN1CCN(CC2=C(Cl)c3cc(Br)ccc3SC2)CC1", "MIC": 16}, {"smiles": "ClC1=C(Cn2ccnc2)CSc2ccc(Br)cc21", "MIC": 64}, {"smiles": "Cc1ccc2c(c1)C(=O)CCS2", "MIC": 16}, {"smiles": "O=C1CCSc2ccc(Br)cc21", "MIC": 32}, {"smiles": "Cc1ccc2c(c1)C(Cl)=C(CN1CCCCC1)CS2", "MIC": 32}, {"smiles": "Cc1ccc2c(c1)C(Cl)=C(CN1CCN(C)CC1)CS2", "MIC": 32}, {"smiles": "CCN(CC)CC1=C(Cl)c2cc(F)ccc2SC1", "MIC": 8}, {"smiles": "ClC1=C(Cn2cncn2)CSc2ccc(Br)cc21", "MIC": "> 128"}, {"smiles": "CCN(CC)CC1=C(Cl)c2cc(C)ccc2SC1", "MIC": 32}, {"smiles": "ClC1=C(CN2CCCC2)CSc2ccc(Cl)cc21", "MIC": 32}]}, {"system": "Candida albicans", "test": "Antifungal activity against fluconazole-sensitive Candida albicans ATCC SC5314 after 2 to 7 days by broth microdilution method", "assay_type": "functional", "outline": "as §1", "units": {"MIC": "µg/mL"}, "values": [{"smiles": "O=C1CCSc2ccc(Cl)cc21", "MIC": 4}, {"smiles": "CC(C)N(CC1=C(Cl)c2cc(Cl)ccc2SC1)C(C)C", "MIC": 4}, {"smiles": "O=C1CCSc2ccc(F)cc21", "MIC": 8}, {"smiles": "Fc1ccc2c(c1)C(Cl)=C(Cn1ccnc1)CS2", "MIC": 4}, {"smiles": "Fc1ccc2c(c1)C(Cl)=C(CN1CCCCC1)CS2", "MIC": 8}, {"smiles": "CC(C)N(CC1=C(Cl)c2cc(Br)ccc2SC1)C(C)C", "MIC": 0.5}, {"smiles": "CC(C)NCC1=C(Cl)c2cc(Cl)ccc2SC1", "MIC": 16}, {"smiles": "O=CC1=C(Cl)c2cc(Br)ccc2SC1", "MIC": 16}, {"smiles": "CN1CCN(CC2=C(Cl)c3cc(Br)ccc3SC2)CC1", "MIC": 8}, {"smiles": "ClC1=C(Cn2ccnc2)CSc2ccc(Br)cc21", "MIC": 16}, {"smiles": "Cc1ccc2c(c1)C(=O)CCS2", "MIC": 8}, {"smiles": "O=C1CCSc2ccc(Br)cc21", "MIC": 8}, {"smiles": "Cc1ccc2c(c1)C(Cl)=C(CN1CCCCC1)CS2", "MIC": 16}, {"smiles": "Cc1ccc2c(c1)C(Cl)=C(CN1CCN(C)CC1)CS2", "MIC": 8}, {"smiles": "CCN(CC)CC1=C(Cl)c2cc(F)ccc2SC1", "MIC": 8}, {"smiles": "ClC1=C(Cn2cncn2)CSc2ccc(Br)cc21", "MIC": 64}, {"smiles": "CCN(CC)CC1=C(Cl)c2cc(C)ccc2SC1", "MIC": 32}, {"smiles": "ClC1=C(CN2CCCC2)CSc2ccc(Cl)cc21", "MIC": 1}]}, {"system": "Candida albicans", "test": "Antifungal activity against fluconazole-resistant Candida albicans 103 after 2 to 7 days by broth microdilution method", "assay_type": "functional", "outline": "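Broth microdilution per NCCLS. Compounds dissolved in DMSO, serially diluted in growth medium, then inoculum suspension added to give final concentrations of 128 to 0.25 µg/mL (twofold steps). Plates incubated at 32°C. MIC read by visual observation after 2-7 d. Fluconazole served as reference drug.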", "units": {"MIC": "µg/mL"}, "values": [{"smiles": "O=C1CCSc2ccc(Cl)cc21", "MIC": 16}, {"smiles": "CC(C)N(CC1=C(Cl)c2cc(Cl)ccc2SC1)C(C)C", "MIC": 64}, {"smiles": "O=C1CCSc2ccc(F)cc21", "MIC": 64}, {"smiles": "Fc1ccc2c(c1)C(Cl)=C(Cn1ccnc1)CS2", "MIC": 64}, {"smiles": "Fc1ccc2c(c1)C(Cl)=C(CN1CCCCC1)CS2", "MIC": 16}, {"smiles": "CC(C)N(CC1=C(Cl)c2cc(Br)ccc2SC1)C(C)C", "MIC": 0.5}, {"smiles": "CC(C)NCC1=C(Cl)c2cc(Cl)ccc2SC1", "MIC": 32}, {"smiles": "O=CC1=C(Cl)c2cc(Br)ccc2SC1", "MIC": 64}, {"smiles": "CN1CCN(CC2=C(Cl)c3cc(Br)ccc3SC2)CC1", "MIC": 64}, {"smiles": "ClC1=C(Cn2ccnc2)CSc2ccc(Br)cc21", "MIC": "> 128"}, {"smiles": "Cc1ccc2c(c1)C(=O)CCS2", "MIC": 64}, {"smiles": "O=C1CCSc2ccc(Br)cc21", "MIC": 64}, {"smiles": "Cc1ccc2c(c1)C(Cl)=C(CN1CCCCC1)CS2", "MIC": 128}, {"smiles": "Cc1ccc2c(c1)C(Cl)=C(CN1CCN(C)CC1)CS2", "MIC": 64}, {"smiles": "CCN(CC)CC1=C(Cl)c2cc(F)ccc2SC1", "MIC": 64}, {"smiles": "ClC1=C(Cn2cncn2)CSc2ccc(Br)cc21", "MIC": "> 128"}, {"smiles": "CCN(CC)CC1=C(Cl)c2cc(C)ccc2SC1", "MIC": 64}, {"smiles": "ClC1=C(CN2CCCC2)CSc2ccc(Cl)cc21", "MIC": "> 128"}]}, {"system": "Cryptococcus neoformans", "test": "Antifungal activity against Cryptococcus neoformans cgmcc 2.3161 after 2 to 7 days by broth microdilution method", "assay_type": "functional", "outline": "as §1", "units": {"MIC": "µg/mL"}, "values": [{"smiles": "O=C1CCSc2ccc(Cl)cc21", "MIC": 32}, {"smiles": "CC(C)N(CC1=C(Cl)c2cc(Cl)ccc2SC1)C(C)C", "MIC": 64}, {"smiles": "O=C1CCSc2ccc(F)cc21", "MIC": 64}, {"smiles": "Fc1ccc2c(c1)C(Cl)=C(Cn1ccnc1)CS2", "MIC": 32}, {"smiles": "Fc1ccc2c(c1)C(Cl)=C(CN1CCCCC1)CS2", "MIC": 2}, {"smiles": "CC(C)N(CC1=C(Cl)c2cc(Br)ccc2SC1)C(C)C", "MIC": 0.25}, {"smiles": "CC(C)NCC1=C(Cl)c2cc(Cl)ccc2SC1", "MIC": 0.5}, {"smiles": "O=CC1=C(Cl)c2cc(Br)ccc2SC1", "MIC": 32}, {"smiles": "CN1CCN(CC2=C(Cl)c3cc(Br)ccc3SC2)CC1", "MIC": 8}, {"smiles": "ClC1=C(Cn2ccnc2)CSc2ccc(Br)cc21", "MIC": 8}, {"smiles": "Cc1ccc2c(c1)C(=O)CCS2", "MIC": 32}, {"smiles": "O=C1CCSc2ccc(Br)cc21", "MIC": 64}, {"smiles": "Cc1ccc2c(c1)C(Cl)=C(CN1CCCCC1)CS2", "MIC": 16}, {"smiles": "Cc1ccc2c(c1)C(Cl)=C(CN1CCN(C)CC1)CS2", "MIC": 32}, {"smiles": "CCN(CC)CC1=C(Cl)c2cc(F)ccc2SC1", "MIC": 2}, {"smiles": "ClC1=C(Cn2cncn2)CSc2ccc(Br)cc21", "MIC": 8}, {"smiles": "CCN(CC)CC1=C(Cl)c2cc(C)ccc2SC1", "MIC": 8}, {"smiles": "ClC1=C(CN2CCCC2)CSc2ccc(Cl)cc21", "MIC": 4}]}, {"system": "Candida tropicalis", "test": "Antifungal activity against Candida tropicalis cgmcc 2.3739 after 2 to 7 days by broth microdilution method", "assay_type": "functional", "outline": "as §1", "units": {"MIC": "µg/mL"}, "values": [{"smiles": "O=C1CCSc2ccc(Cl)cc21", "MIC": 8}, {"smiles": "CC(C)N(CC1=C(Cl)c2cc(Cl)ccc2SC1)C(C)C", "MIC": 64}, {"smiles": "O=C1CCSc2ccc(F)cc21", "MIC": 16}, {"smiles": "Fc1ccc2c(c1)C(Cl)=C(Cn1ccnc1)CS2", "MIC": 8}, {"smiles": "Fc1ccc2c(c1)C(Cl)=C(CN1CCCCC1)CS2", "MIC": 16}, {"smiles": "CC(C)N(CC1=C(Cl)c2cc(Br)ccc2SC1)C(C)C", "MIC": "> 128"}, {"smiles": "CC(C)NCC1=C(Cl)c2cc(Cl)ccc2SC1", "MIC": 32}, {"smiles": "O=CC1=C(Cl)c2cc(Br)ccc2SC1", "MIC": 64}, {"smiles": "CN1CCN(CC2=C(Cl)c3cc(Br)ccc3SC2)CC1", "MIC": 16}, {"smiles": "ClC1=C(Cn2ccnc2)CSc2ccc(Br)cc21", "MIC": "> 128"}, {"smiles": "Cc1ccc2c(c1)C(=O)CCS2", "MIC": 4}, {"smiles": "O=C1CCSc2ccc(Br)cc21", "MIC": 16}, {"smiles": "Cc1ccc2c(c1)C(Cl)=C(CN1CCCCC1)CS2", "MIC": 64}, {"smiles": "Cc1ccc2c(c1)C(Cl)=C(CN1CCN(C)CC1)CS2", "MIC": 8}, {"smiles": "CCN(CC)CC1=C(Cl)c2cc(F)ccc2SC1", "MIC": 2}, {"smiles": "ClC1=C(Cn2cncn2)CSc2ccc(Br)cc21", "MIC": "> 128"}, {"smiles": "CCN(CC)CC1=C(Cl)c2cc(C)ccc2SC1", "MIC": 64}, {"smiles": "ClC1=C(CN2CCCC2)CSc2ccc(Cl)cc21", "MIC": 4}]}, {"system": "Aspergillus fumigatus", "test": "Antifungal activity against Aspergillus fumigatus cgmcc 3.7795 after 2 to 7 days by broth microdilution method", "assay_type": "functional", "outline": "as §1", "units": {"MIC": "µg/mL"}, "values": [{"smiles": "O=C1CCSc2ccc(Cl)cc21", "MIC": "> 128"}, {"smiles": "CC(C)N(CC1=C(Cl)c2cc(Cl)ccc2SC1)C(C)C", "MIC": "> 128"}, {"smiles": "O=C1CCSc2ccc(F)cc21", "MIC": 64}, {"smiles": "Fc1ccc2c(c1)C(Cl)=C(Cn1ccnc1)CS2", "MIC": "> 128"}, {"smiles": "Fc1ccc2c(c1)C(Cl)=C(CN1CCCCC1)CS2", "MIC": "> 128"}, {"smiles": "CC(C)N(CC1=C(Cl)c2cc(Br)ccc2SC1)C(C)C", "MIC": "> 128"}, {"smiles": "CC(C)NCC1=C(Cl)c2cc(Cl)ccc2SC1", "MIC": 64}, {"smiles": "O=CC1=C(Cl)c2cc(Br)ccc2SC1", "MIC": "> 128"}, {"smiles": "CN1CCN(CC2=C(Cl)c3cc(Br)ccc3SC2)CC1", "MIC": "> 128"}, {"smiles": "ClC1=C(Cn2ccnc2)CSc2ccc(Br)cc21", "MIC": "> 128"}, {"smiles": "Cc1ccc2c(c1)C(=O)CCS2", "MIC": "> 128"}, {"smiles": "O=C1CCSc2ccc(Br)cc21", "MIC": "> 128"}, {"smiles": "Cc1ccc2c(c1)C(Cl)=C(CN1CCCCC1)CS2", "MIC": "> 128"}, {"smiles": "Cc1ccc2c(c1)C(Cl)=C(CN1CCN(C)CC1)CS2", "MIC": "> 128"}, {"smiles": "CCN(CC)CC1=C(Cl)c2cc(F)ccc2SC1", "MIC": "> 128"}, {"smiles": "ClC1=C(Cn2cncn2)CSc2ccc(Br)cc21", "MIC": "> 128"}, {"smiles": "CCN(CC)CC1=C(Cl)c2cc(C)ccc2SC1", "MIC": "> 128"}, {"smiles": "ClC1=C(CN2CCCC2)CSc2ccc(Cl)cc21", "MIC": "> 128"}]}, {"system": "A549", "test": "Cytotoxicity against human A549 cells by MTT assay", "assay_type": "cell-based", "units": {"IC50": "µg/mL"}, "values": [{"smiles": "CC(C)N(CC1=C(Cl)c2cc(Br)ccc2SC1)C(C)C", "IC50": 36}, {"smiles": "O=CC1=C(Cl)c2cc(Br)ccc2SC1", "IC50": "> 100"}]}, {"system": "HepG2", "test": "Cytotoxicity against human HepG2 cells by MTT assay", "assay_type": "cell-based", "units": {"IC50": "µg/mL"}, "values": [{"smiles": "CC(C)N(CC1=C(Cl)c2cc(Br)ccc2SC1)C(C)C", "IC50": "> 100"}, {"smiles": "O=CC1=C(Cl)c2cc(Br)ccc2SC1", "IC50": 26.6}]}, {"system": "HT-29", "test": "Cytotoxicity against human HT-29 cells by MTT assay", "assay_type": "cell-based", "units": {"IC50": "µg/mL"}, "values": [{"smiles": "CC(C)N(CC1=C(Cl)c2cc(Br)ccc2SC1)C(C)C", "IC50": "> 100"}, {"smiles": "O=CC1=C(Cl)c2cc(Br)ccc2SC1", "IC50": 28.8}]}, {"system": "H9c2", "test": "Cytotoxicity against rat H9c2 cells by MTT assay", "assay_type": "cell-based", "units": {"IC50": "µg/mL"}, "values": [{"smiles": "CC(C)N(CC1=C(Cl)c2cc(Br)ccc2SC1)C(C)C", "IC50": "> 100"}, {"smiles": "O=CC1=C(Cl)c2cc(Br)ccc2SC1", "IC50": "> 100"}]}]}
